Tests used:
[1] = test system: Hepatitis C virus; assay: Antiviral activity against Hepatitis C virus genotype 1b infected in human HuH5.2 cells after 72 hrs by luciferase reporter gene assay; format: functional, cell-based, Hepacivirus hominis
In short: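 Huh 5-2 cells with genotype 1b I389luc-ubi-neo/NS3-3'/5.1 subgenomic replicon, seeded 6 500 cells/well in DMEM/10% FCS without Geneticin, overnight 37 °C. Compound (DMSO stock diluted in medium) in 1:5 four-step or 1:2 eight-step series, 72 h. Cells PBS-washed, lysed 5 min, luciferase luminescence read, converted to % untreated control; EC50 from dose-response curve, mean of ≥2 independent experiments.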

[2] = Cytotoxicity against human HuH5.2 cells assessed as reduction in metabolic activity after 72 hrs by MTS assay; format: toxicity, cell-based, Huh-5-2; settings: HuH5.2 cells
In short: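 Run in parallel with the replicon assay: Huh 5-2 replicon cells, 6 500 cells/well, compound series for 72 h at 37 °C, 5% CO2. Medium then replaced with 5% MTS in phenol red-free medium for 1.5 h. Absorbance at 498 nm expressed as % untreated cells; CC50 from dose-response curve as 50% reduction in metabolic activity, mean of ≥2 experiments.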

[3] = Selectivity index, ratio of CC50 for human HuH5.2 cells to EC50 for hepatitis C virus genotype 1b infected in human HuH5.2 cells; format: toxicity, cell-based; settings: HuH5.2 cells, read-out: Ratio CC50/EC50
In short: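 Ratio of CC50 (MTS metabolic read-out, 72 h) to EC50 (replicon luciferase read-out, 72 h), both measured in parallel on Huh 5-2 genotype 1b replicon cells.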

[4] = Inhibition of Hepatitis C virus genotype 1b (con1) full length C-terminal His-tagged NS3 helicase expressed in Escherichia coli Rosette(DE3) assessed as inhibition of 5'-Cy5/3'-IAbRQ-labeled DNA unwinding activity by molecular beacon assay; design: species or system Hepatitis C virus (isolate Con1)
In short: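 Molecular beacon unwinding assay: 25 mM MOPS pH 6.5, 1.25 mM MgCl2, 5% DMSO, 5 µg/ml BSA, 0.01% Tween20, 0.05 mM DTT, 5 nM fluorescent DNA substrate, 12.5 nM NS3h, 1 mM ATP.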

[5] = Hepatitis C virus, genotype 1b, Huh-5-2, 72 h

EC50 [1, 5] [µM] | EC90 [1, 5] [µM] | IC50 [4] [µM] | EC50 [1] [µM] | EC90 [1] [µM] | SMILES | CC50 at 72 h [2] [µM] | selectivity ratio [3]
> 144 | > 144 |  |  |  | COc1cc2nc(CN3CCC(C(N)=O)CC3)[nH]c(=O)c2cc1OC | > 144 | 
210 | > 220 |  |  |  | O=C(NNc1ncnc2sc3c(c12)CCCC3)c1cccc(O)c1 | > 294 | > 1.4
1.9 |  |  |  |  | Cc1cc(O)cc(O)c1/C=N/NC(=O)COc1ccc2ccccc2c1 | 51.9 | 27.3
53.6 |  |  |  |  | COc1ccc(OC)c(/C(C)=N/Nc2ncnc3sc4c(c23)CCCC4)c1 | 98.5 | 1.8
0.832 | 1.6 |  |  |  | O=C(NNc1ncnc2sc3ccccc3c12)c1ccccc1O | 108 | 130
1.1 |  |  |  |  | CCc1ccc(S(=O)(=O)Nc2cc3c(C(=O)OC)c(C)oc3c3ccccc23)cc1 | 4.7 | 4.3
21.5 |  |  |  |  | CC(=O)Nc1ccc(/C=C2\C=C(C(O)c3ccc(NC(C)=O)cc3)c3ccccc32)cc1 (stereo not given) | 48.8 | 2.3
36 |  |  |  |  | CCOc1cc(C2C(C(=O)OC)=C(C)NC3=C2C(=O)CC(c2ccc(OC)c(OC)c2)C3)ccc1O (stereo not given) | > 101 | > 2.8
199 |  |  |  |  | O=C(NNc1ncnc2sc3c(c12)CCCC3)c1ccco1 | 230 | 1.2
33.6 | > 310 |  |  |  | C/C(=N\Nc1ncnc2sc3c(c12)CCCC3)c1ccccc1 | 53.4 | 1.6
0.17 |  |  |  |  | C/C(=N/Nc1ncnc2sc(Cl)c(C)c12)c1ccccc1O | > 9.01 | > 56.1
21 |  |  |  |  | COc1ccc(-c2c3c(nc4sc5c(O)nc(C)nc5c24)CCC3)cc1 | 128 | 6.1
23 |  |  |  |  | C/C(=N\Nc1ncnc2sc3c(c12)CCCC3)c1cccs1 | 46 | 2
9.41 | 55.1 |  |  |  | C/C(=N\Nc1ncnc2sc3c(c12)CCCC3)c1cc(Cl)ccc1Cl | > 256 | > 27.2
1.1 | 3.48 |  |  |  | C/C(=N\Nc1ncnc2sc3c(c12)CCCC3)c1ccccn1 | 7.59 | 6.9
2.75 | 9.4 |  |  |  | O=C(NNc1ncnc2sccc12)c1cc(O)ccc1O | > 165 | > 60
147 |  |  |  |  | O=C(NNc1ncnc2sc3c(c12)CCCC3)c1ccc[nH]1 | 160 | 1.1
403 | > 443 |  |  |  | C/C(=N\Nc1ncnc2sc3c(c12)CCCC3)c1cccc(O)c1 | > 443 | > 1.1

Further lines, the compound ahead of its results:

SMILES | EC50 [1, 5] [µM] | EC90 [1, 5] [µM] | IC50 [4] [µM] | EC50 [1] [µM] | EC90 [1] [µM] | CC50 at 72 h [2] [µM] | selectivity ratio [3]
O=C(Nc1ccc(S(=O)(=O)O)c2ccccc12)c1ccc(C(=O)Nc2ccc(S(=O)(=O)O)c3ccccc23)cc1 | > 86 | > 86 |  |  |  | > 86 | 
c1cnc2c(Nc3ncnc4sc5c(c34)CCCC5)cccc2c1 | 186 | > 100 |  |  |  | > 301 | > 1.6
O=C(NNc1ncnc2sc3c(c12)CCC3)c1cnccn1 | 0.0945 | < 0.256 |  |  |  | 2.97 | 31.4
C/C(=N/Nc1ncnc2sccc12)c1cc(O)ccc1O | 2.79 | 4.55 | 229 |  |  | 226 | 81
C/C(=N/Nc1ncnc2sccc12)c1ccccc1O | 4.69 | > 10.6 | > 1000 |  |  | 80.5 | 17.2
c1ccc2[nH]c(Nc3ncnc4sc5c(c34)CCCC5)nc2c1 | 55.4 | > 104 | > 1000 |  |  | 231 | 4.2
CCOC(=O)c1cnc2c(ccc3ccccc32)c1Nc1ccc(C(=O)OC)cc1 | 10.9 |  |  |  |  | 56.2 | 5.2
CCOc1cccc(C(=O)Nc2cc(C(=O)OC)ccc2N2CCN(CC)CC2)c1 | 38.9 |  |  |  |  | 61.7 | 1.6
CCC[C@H](NC(=O)[C@@H]1[C@H]2CCC[C@H]2CN1C(=O)[C@@H](NC(=O)[C@@H](NC(=O)c1cnccn1)C1CCCCC1)C(C)(C)C)C(=O)C(=O)NC1CC1 [TELAPREVIR] | 0.8 |  |  |  |  |  | 58.8
O=C(/C=C(/C(=O)O)c1ccccc1)Nc1ccc(N2CCN(CCO)CC2)cc1 | 65 |  |  |  |  | > 126 | > 0.19
C/C(=N\Nc1ncnc2sc3c(c12)CCCC3)c1ccc(O)cc1 | > 295 | > 295 |  |  |  | > 295 | 
COc1cccc(C2=Nn3c(CN4CCC(C)CC4)nnc3SC2)c1 | 130 | > 139 |  |  |  | > 139 | > 1.1
Cc1nc(NNC(=O)c2ccccn2)c2c3c(sc2n1)CCCC3 | 0.077 | 0.32 |  |  |  | > 2.95 | > 38.1
C/C(=N/Nc1ncnc2sccc12)c1cnccn1 | 5.04 | 1.79 |  |  |  | 9.01 | 1.8
C/C(=N\Nc1ncnc2sc3c(c12)CCC3)c1cc(O)ccc1O | 17.8 | 17.6 |  |  |  | > 367 | > 20.6
C/C(=N/Nc1ncnc2sc(C)c(C)c12)c1ccccc1O | 0.384 | < 1.28 |  |  |  | 93.6 | 244
O=S(=O)(Nc1ccc(O)c(Sc2ncn[nH]2)c1)c1cccc2ccccc12 | 42.2 |  |  |  |  | > 126 | > 2.9
C/C(=N/Nc1ncnc2sc3c(c12)CCC3)c1cnccn1 | 0.688 | < 0.839 |  |  |  | 1.12 | 1.6
NNc1ncnc2sc3c(c12)CCCC3 | 23.1 | 47.4 |  |  |  | 247 | 10.7

SMILES | EC50 [1, 5] [µM] | EC90 [1, 5] [µM] | IC50 [4] [µM] | EC50 [1] [µM] | EC90 [1] [µM] | CC50 at 72 h [2] [µM] | selectivity ratio [3]
COc1ccc(/C(C)=N/NC(=O)c2cc(O)cc(O)c2)c(OC)c1 | > 151 | > 151 |  |  |  | > 151 | 
C/C(=N\Nc1ncnc2sc3ccccc3c12)c1cnccn1 | 0.415 | 0.858 |  |  |  | 1.99 | 6.4
C/C(=N\Nc1nc(C)nc2sc3c(c12)CCCC3)c1ccccc1O | 115 | > 94.6 |  |  |  | > 284 | > 2.5
O=C(NNc1ncnc2sc3c(c12)CCCC3)c1cccs1 | 31.1 |  |  |  |  | 36.7 | 1.2
O=C(NNc1ncnc2sccc12)c1ccccc1O | 12 | > 38.8 |  |  |  | > 349 | > 27
O=C(CCN1C(=O)c2cccc3cccc(c23)C1=O)N1CCN(Cc2ccc3c(c2)OCO3)CC1 | 32 |  |  |  |  | > 106 | > 3.3
O=C(N/N=C\c1cccnc1)c1cc(-c2ccc3c(c2)OCO3)n[nH]1 | > 149 | > 149 |  |  |  | > 149 | 
O=C(NNc1ncnc2sc3c(c12)CCCC3)c1cccnc1 | 128 | > 307 |  |  |  | > 307 | > 2.4
COc1ccc(C(N)=O)cc1NS(=O)(=O)c1cccc2cccnc12 | > 140 | > 140 |  |  |  | > 140 | 
CCOc1cc(C)c(S(=O)(=O)N2CCN(Cc3ccc4c(c3)OCO4)CC2)cc1C | 34.5 |  |  |  |  | > 116 | > 3.4
COC(=O)c1ccc(N2C(=O)CC(S/C(=N\c3ccccc3)NCc3ccc4c(c3)OCO4)C2=O)cc1 (stereo not given) | 12.8 |  |  |  |  | 62.6 | 4.9
CCOc1ccc2sc(NS(=O)(=O)c3ccc(OC)c(OC)c3)nc2c1 | > 127 | > 127 |  |  |  | > 127 | 
C/C(=N\Nc1ncnc2sc3c(c12)CCCC3)c1ccc[nH]1 | 5.26 | 12.8 |  |  |  | 19.5 | 3.7
O=C(NNc1ncnc2sc3ccccc3c12)c1ccccn1 | 0.461 | 1.01 |  |  |  | 1.54 | 3.3
COc1ccc(-c2c(C#N)c(SCC(N)=O)nc3c2CCCC3)cc1 | 130 | > 142 |  |  |  | > 142 | > 1.1
C/C(=N\Nc1ncnc2sc3c(c12)CCCC3)c1ccco1 | 18.2 |  |  |  |  | 58.9 | 3.2
C/C(=N\Nc1ncnc2sc3c(c12)CCCC3)c1cccnc1 | 79.4 | > 103 |  |  |  | > 309 | > 3.9
C/C(=N\Nc1ncnc2sc3c(c12)CCCC3)c1cc(O)ccc1O (stereo in doubt; form 2) |  |  |  | < 2.2 | 135 | > 282 | > 128

Source: ChEMBL document CHEMBL3870302, “Computer-aided identification, synthesis and evaluation of substituted thienopyrimidines as novel inhibitors of HCV replication” (Eur J Med Chem, 2016)
